Screening data: PubChem, The Scripps Research Institute Molecular Screening Center
This is a sample that favours compounds with a hit; in the whole collection about 3.4% have one here.
CHRM1 antagonist: human CHRM1 antagonism | P11229 | CHO-K1 hM1, Fluo-8 calcium fluorescence, ACh EC80 antagonist | inhibition, % at 3 µM | 360,000 tested, 1.3% active;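 active = percent inhibition above its own plate's cutoff, namely the mean of that plate's compound wells plus 3 SD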;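 also: peak over basal fluorescence ratio during 140 s after agonist addition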
M1 ag: human M1 muscarinic receptor agonism; P11229; 360,000 tested, 0.33% active; CHO-K1 hM1, Fluo-8 calcium fluorescence, agonist mode; 0% DMSO, 100% acetylcholine EC100; activation, % at 3 µM;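 active = activation above the run's mean compound activation plus 3 SD, cut at about 16% in these data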;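 also: peak over basal fluorescence ratio within a 140 s kinetic read after compound addition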
TAAR1 agonist: agonists of human TAAR1; Q96RJ0; CHO RD-HGA16 TAAR1, Fluo-8 calcium fluorescence; vehicle wells 0%, saturating PEA agonist 100%; activation, % at 3 µM; 360,000 tested, 0.99% active; AID 624467;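 active = activation above the mean activation of all test compounds in the run plus 3 SD, cut at about 38% in these data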
Target sequence (Q96RJ0 whole entry, looked up): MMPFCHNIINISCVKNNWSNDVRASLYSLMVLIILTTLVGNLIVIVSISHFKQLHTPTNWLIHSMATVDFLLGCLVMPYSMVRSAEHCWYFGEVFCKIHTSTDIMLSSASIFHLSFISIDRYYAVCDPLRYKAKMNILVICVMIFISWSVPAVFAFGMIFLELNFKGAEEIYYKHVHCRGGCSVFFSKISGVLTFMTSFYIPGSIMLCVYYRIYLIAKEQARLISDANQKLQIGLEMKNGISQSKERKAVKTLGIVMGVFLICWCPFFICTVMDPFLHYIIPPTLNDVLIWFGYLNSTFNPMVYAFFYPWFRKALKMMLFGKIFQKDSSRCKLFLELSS
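System: CHO RD-HGA16 cells carrying human TAAR1 plus Gα16; Incubation: 17-24 h seeding, 75 min 37 °C dye, 30 min RT; Measured by: Fluo-8 fluorescence, 5 s baseline then 140 s kinetic read; Control set: DMSO and PEA EC100; Replication: single well for each compound.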
CHRM1 PAM: potentiates human M1 receptor response to acetylcholine; P11229; activation, % at 3 µM; AID 588819; 360,000 tested, 0.088% active; CHO-K1 hM1, Fluo-8 calcium fluorescence, ACh EC20; 0% = ACh EC20, 100% = maximal ACh; in the data active = activation above about 19%, passing the limit was not always enough
TAAR1 antag: antagonists of human TAAR1. Q96RJ0. CHO RD-HGA16 TAAR1, Fluo-8 calcium fluorescence, antagonist. inhibition, % at 3 µM. 360,000 tested, 1.5% active;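 active = inhibition above a per-plate cutoff, the mean inhibition of test compounds on that plate plus 3 SD, cut at about 49% in these data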
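test system = CHO RD-HGA16 cells bearing hTAAR1 | replication = singlicate | controls = DMSO-only wells and EC80 β-PEA-stimulated wells | reagent = EC80 β-phenethylamine stimulus | read-out basis = percent inhibition of PEA-evoked calcium signal, max/basal emission ratio | schedule = seeding 17-24 h prior, 75-min 37 °C, 30-min RT dye loading | signal = kinetic Fluo-8 calcium fluorescence measurement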
TAAR1 nonsel count: nonselective antagonist in TAAR1 antagonist counter-screen; shares compounds with TAAR1 antag; AID 651780; counterscreen cell line, calcium fluorescence, antagonist mode; inhibition, % at 3 µM; 2,400 tested, 77% active; in the data active = inhibition above about 22%;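 also: CHO-Ga16 host cells stimulated with ATP at an EC80 level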
TAAR1 antag conf: confirmation of human TAAR1 antagonists; 2,400 tested, 40% active; inhibition, % at 3 µM; shares compounds with TAAR1 antag; AID 651785; TAAR1-expressing cells, fluorescence antagonist read-out; in the data active = inhibition above about 49%;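 also: CHO-Ga16 host cells challenged with agonist PEA near its EC80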
Ga16 nonsel ag: nonselective Ga16 agonist in TAAR1 antagonist counter-screen; shares compounds with TAAR1 antag; Ga16-expressing cells, calcium fluorescence, agonist counterscreen; activation, % at 3 µM; 2,400 tested, 18% active; AID 651953; in the data active = activation above about 12%
TAAR1 ag count: counter-screen for human TAAR1 antagonists: TAAR1 agonists. shares compounds with TAAR1 antag. hTAAR1 cell line, fluorescence activation, agonist mode. activation, % at 3 µM. 2,400 tested, 2% active. AID 651955; in the data active = activation above about 37%;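 also: CHO cells stably expressing TAAR1 with calcium dye readout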
Hits are given with their value.

Screening Cc1ccc(Cl)cc1-c1cc(C(=O)NCc2ccc(C(F)(F)F)cc2)[nH]n1 returned CHRM1 antagonist inactive, M1 ag inactive, TAAR1 agonist inactive, CHRM1 PAM inactive, TAAR1 antag 77, TAAR1 nonsel count 42, TAAR1 antag conf 66, Ga16 nonsel ag 32 and TAAR1 ag count 58.
`CC(C)(C)c1ccc(C#C[C@@H]2C=C[C@@H](O)[C@@H](COC(=O)Nc3ccccc3)O2)cc1` gave TAAR1 agonist inactive and TAAR1 antag inactive.
`Cc1ccc(-c2cc(C(=O)Nc3c(C)n(C)n(-c4ccccc4)c3=O)c3ccccc3n2)cc1` gave CHRM1 antagonist inactive, M1 ag inactive, TAAR1 agonist inactive, CHRM1 PAM inactive, TAAR1 antag 48.7, TAAR1 nonsel count 29.5, TAAR1 antag conf inactive, Ga16 nonsel ag inactive and TAAR1 ag count inactive.
`N/C(=N\OC(=O)Cc1ccc(-c2ccccc2)cc1)c1ccccn1` gave CHRM1 antagonist inactive, M1 ag inactive, TAAR1 agonist inactive, CHRM1 PAM inactive and TAAR1 antag inactive.
CC(C)NC(=O)N1CCN(c2ccncc2S(=O)(=O)N2CCOCC2)CC1 was read as CHRM1 antagonist inactive, M1 ag inactive, TAAR1 agonist inactive, CHRM1 PAM inactive and TAAR1 antag inactive.
For CCOC(=O)C1=CCN(S(=O)(=O)c2ccc(C)cc2)C1c1cccc(C)c1 (stereo unspecified) the results were CHRM1 antagonist inactive, M1 ag inactive, TAAR1 agonist inactive, CHRM1 PAM inactive and TAAR1 antag inactive.
Cc1cc(=O)[nH]c(SCC(=O)N2CCCCC2)n1 was read as CHRM1 antagonist inactive, M1 ag inactive, TAAR1 agonist inactive, CHRM1 PAM inactive and TAAR1 antag inactive.
Screening O=C(Nc1cccc(-c2cnc3ccccc3n2)c1)c1ccco1 returned CHRM1 antagonist inactive, M1 ag inactive, TAAR1 agonist inactive, CHRM1 PAM inactive, TAAR1 antag 54, TAAR1 nonsel count inactive, TAAR1 antag conf inactive, Ga16 nonsel ag inactive and TAAR1 ag count inactive.
`Cc1ccccc1N(CC(=O)Nc1ccccc1C(=O)NCc1ccco1)S(=O)(=O)c1ccccc1` gave CHRM1 antagonist inactive, M1 ag inactive, TAAR1 agonist inactive, CHRM1 PAM inactive, TAAR1 antag 68.8, TAAR1 nonsel count 30.6, TAAR1 antag conf inactive, Ga16 nonsel ag inactive and TAAR1 ag count inactive.
COc1ccc(NC(=O)c2cccc(N3C(=O)C4C5C=CC(C6CC56)C4C3=O)c2)cc1 (stereo unspecified) was read as CHRM1 antagonist inactive, M1 ag inactive, TAAR1 agonist inactive, CHRM1 PAM inactive, TAAR1 antag 62.6, TAAR1 nonsel count 35.4, TAAR1 antag conf 53.6, Ga16 nonsel ag 13.3 and TAAR1 ag count inactive.
Screening Cc1ccc(S(=O)(=O)N2CCCC(C(=O)Nc3ccc(NC(=O)c4ccccn4)cc3)C2)cc1 (stereo unspecified) returned CHRM1 antagonist inactive, M1 ag inactive, TAAR1 agonist inactive, CHRM1 PAM inactive, TAAR1 antag 55.3, TAAR1 nonsel count 32.0, TAAR1 antag conf 52.8, Ga16 nonsel ag inactive and TAAR1 ag count inactive.
`CC(C)(C)OC(=O)Nc1ccccc1-n1nnnc1C(C(=O)c1ccccc1)N1CCN(c2ccccn2)CC1` (stereo unspecified) gave TAAR1 agonist inactive and TAAR1 antag inactive.
For COC(=O)C1=C(C)N(Cc2ccccc2C(F)(F)F)C(=NCc2ccc(OC)cc2)NC1c1cccc(F)c1 (stereo unspecified) the results were TAAR1 agonist inactive and TAAR1 antag inactive.
CC1=C(C(=O)N(C)C)CC(CC(=O)NCc2cccs2)C(=O)N1Cc1ccc(C(C)(C)C)cc1 (stereo unspecified) was read as CHRM1 antagonist inactive, M1 ag inactive, TAAR1 agonist inactive, CHRM1 PAM inactive and TAAR1 antag inactive.
Screening O=C1CC(c2ccccc2)CC(O)=C1C=NCc1ccccc1 (stereo unspecified) returned CHRM1 antagonist inactive, M1 ag inactive, TAAR1 agonist inactive, CHRM1 PAM inactive and TAAR1 antag inactive.
Cn1nc(C(C)(C)C)c([N+](=O)[O-])c1C(=O)Nc1cccc2ccccc12 was read as CHRM1 antagonist inactive, M1 ag inactive, TAAR1 agonist inactive, CHRM1 PAM inactive, TAAR1 antag 55.7, TAAR1 nonsel count 21.9, TAAR1 antag conf inactive, Ga16 nonsel ag inactive and TAAR1 ag count inactive.
For C[N+]1(CC(O)c2ccccc2)CCCCCC1 (stereo unspecified) the results were CHRM1 antagonist inactive, M1 ag inactive, TAAR1 agonist inactive, CHRM1 PAM inactive and TAAR1 antag inactive.
For COc1ccc(-c2oc3c(c2C#CCCCCO)C(OCCO)CC3)cc1 (stereo unspecified) the results were TAAR1 agonist inactive and TAAR1 antag inactive.
Screening COc1ccc(OC)c(-c2oc3ccccc3c(=O)c2O)c1 returned CHRM1 antagonist inactive, M1 ag inactive, TAAR1 agonist inactive, CHRM1 PAM inactive and TAAR1 antag inactive.
COc1ccc(CCNC(=O)c2ccc(-c3cccc([N+](=O)[O-])c3)o2)cc1OC was read as CHRM1 antagonist inactive, M1 ag inactive, TAAR1 agonist inactive, CHRM1 PAM inactive, TAAR1 antag 59.5, TAAR1 nonsel count 27.8, TAAR1 antag conf inactive, Ga16 nonsel ag 14.5 and TAAR1 ag count inactive.
COc1ccc(S(=O)(=O)N2CCCCCC2)cc1C(=O)OCc1cccc(OC)c1OC was read as CHRM1 antagonist inactive, M1 ag inactive, TAAR1 agonist inactive, CHRM1 PAM inactive, TAAR1 antag 58, TAAR1 nonsel count 22, TAAR1 antag conf inactive, Ga16 nonsel ag inactive and TAAR1 ag count inactive.
Screening Cc1ccccc1OCC(=O)Nc1ccccc1C(=O)NC1CC1 returned CHRM1 antagonist inactive, M1 ag inactive, TAAR1 agonist inactive, CHRM1 PAM inactive, TAAR1 antag 56.5, TAAR1 nonsel count 23.6, TAAR1 antag conf inactive, Ga16 nonsel ag inactive and TAAR1 ag count inactive.
`Cc1cccc(-c2noc(CCC(=O)NCc3ccccc3)n2)c1` gave CHRM1 antagonist inactive, M1 ag inactive, TAAR1 agonist inactive, CHRM1 PAM inactive, TAAR1 antag 106, TAAR1 nonsel count inactive, TAAR1 antag conf inactive, Ga16 nonsel ag inactive and TAAR1 ag count inactive.
